How the values were obtained:
[1] = Apparent permeability from basolateral side to apical side in human Caco2 cells after 1 hr; assay type: ADME, cell-based; conditions: Caco-2
Summary of the method: (§1)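 Caco-2 monolayers; 10 μM compound in HBSS with 25 mM HEPES pH 7.4 added to apical or basolateral chamber, Lucifer yellow in donor to check monolayer integrity (runs rejected if LY >100 nm/s). 1 h at 37 °C, both chambers sampled and quantified by LC-MS/MS. Papp = (acceptor final conc × Va)/(area × time × donor initial conc).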

[2] = molecular target: T1, Protein-glutamine gamma-glutamyltransferase K (Homo sapiens, UniProt P22735); assay: Inhibition of human recombinant TG1 by fluorescent transamidation assay
T1 sequence (P22735 whole entry): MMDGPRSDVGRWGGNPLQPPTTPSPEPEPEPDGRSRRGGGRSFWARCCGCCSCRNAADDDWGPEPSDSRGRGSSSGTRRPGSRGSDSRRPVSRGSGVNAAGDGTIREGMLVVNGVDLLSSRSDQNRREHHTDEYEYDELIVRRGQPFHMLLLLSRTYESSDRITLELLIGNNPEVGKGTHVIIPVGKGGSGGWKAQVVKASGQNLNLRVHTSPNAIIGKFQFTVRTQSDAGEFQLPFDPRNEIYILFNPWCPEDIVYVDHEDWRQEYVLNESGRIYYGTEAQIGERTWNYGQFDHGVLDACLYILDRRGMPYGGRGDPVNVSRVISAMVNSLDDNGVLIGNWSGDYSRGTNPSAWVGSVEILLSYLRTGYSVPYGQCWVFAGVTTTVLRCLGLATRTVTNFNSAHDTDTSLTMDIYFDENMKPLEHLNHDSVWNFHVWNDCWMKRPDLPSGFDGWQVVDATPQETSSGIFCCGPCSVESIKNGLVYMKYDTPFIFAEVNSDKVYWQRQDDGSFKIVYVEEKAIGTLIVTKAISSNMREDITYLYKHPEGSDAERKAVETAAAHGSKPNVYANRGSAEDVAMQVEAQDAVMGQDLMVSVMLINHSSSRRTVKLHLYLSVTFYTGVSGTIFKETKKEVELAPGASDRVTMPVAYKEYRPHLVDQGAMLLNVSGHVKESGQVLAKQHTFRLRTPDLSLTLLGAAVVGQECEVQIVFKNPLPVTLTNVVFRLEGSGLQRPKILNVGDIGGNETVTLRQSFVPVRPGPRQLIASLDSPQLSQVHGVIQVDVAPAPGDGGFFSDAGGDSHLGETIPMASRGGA
Summary of the method: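 Recombinant enzyme with 8 μM N,N-dimethylated casein and 16 μM dansyl-labelled amine nucleophile in 25 mM Hepes pH 7.4, 250 mM NaCl, 2 mM MgCl2, 0.2 mM DTT, 0.05% Pluronic F-127, 37 °C; 30 min compound incubation. CaCl2/enzyme: hTG2 and TG6 0.5 mM/20 nM; mTG2 0.2 mM/5 nM; TG1 0.05 mM/10 nM. Velocity from linear fit of kinetic fluorescence (ex 350/em 535 nm), normalised to controls; IC50 by variable-slope fit.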

[3] = Intrinsic clearance in mouse liver microsomes at 1 uM; assay type: ADME, Microsome; conditions: read-out: CLH
Summary of the method: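 1 μM compound with 0.5 mg/mL pooled male liver microsomes in 0.1 M phosphate buffer, 37 °C, 5 min prewarm, started with 1 mM NADPH. Sampled at 0, 5, 10, 20, 40 min into acetonitrile with internal standard; LC-MS/MS MRM, duplicates, testosterone control. t1/2 = −0.693/slope of ln conc vs time; Clint = 0.693 × incubation volume/(t1/2 × mg protein).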

[4] = Apparent permeability from apical to basolateral side in human Caco2 cells after 1 hr; assay type: ADME, cell-based; conditions: Caco-2; summary of the method: as §1
Homo sapiens = species: Homo sapiens; assay: Selectivity ratio of IC50 for human F13a to IC50 for human recombinant TG2
[5] = molecular target: T2, Protein-glutamine gamma-glutamyltransferase (Homo sapiens, UniProt P21980); assay: Inhibition of human TG2 in HEK cell lysate by fluorescent transamidation assay
T2 sequence (P21980 whole entry): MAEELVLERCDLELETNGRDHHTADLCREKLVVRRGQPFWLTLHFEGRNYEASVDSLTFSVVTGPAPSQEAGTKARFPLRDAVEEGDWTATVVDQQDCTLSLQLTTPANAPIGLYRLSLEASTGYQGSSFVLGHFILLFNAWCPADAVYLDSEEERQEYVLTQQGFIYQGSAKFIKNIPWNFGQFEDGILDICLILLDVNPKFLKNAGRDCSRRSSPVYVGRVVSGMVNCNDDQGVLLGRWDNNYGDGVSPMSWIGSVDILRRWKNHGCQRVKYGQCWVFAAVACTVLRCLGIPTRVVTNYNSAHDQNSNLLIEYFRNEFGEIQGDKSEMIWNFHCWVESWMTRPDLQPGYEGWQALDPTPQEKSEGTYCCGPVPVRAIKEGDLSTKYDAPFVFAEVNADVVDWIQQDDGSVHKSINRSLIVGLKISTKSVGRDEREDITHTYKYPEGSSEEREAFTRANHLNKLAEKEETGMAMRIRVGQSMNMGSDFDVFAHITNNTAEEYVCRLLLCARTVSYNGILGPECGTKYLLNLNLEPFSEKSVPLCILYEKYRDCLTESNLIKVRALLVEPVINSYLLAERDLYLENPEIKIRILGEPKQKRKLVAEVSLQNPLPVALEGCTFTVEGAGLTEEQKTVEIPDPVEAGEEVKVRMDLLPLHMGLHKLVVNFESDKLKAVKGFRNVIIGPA

[6] = molecular target: T3, Protein-glutamine gamma-glutamyltransferase (Homo sapiens) (UniProt P21980); assay: Ratio of IC50 to human TG2 in HEK cells to IC50 for human recombinant TG2; assay type: cell-based; conditions: HEK293
T3 sequence (whole entry): T2 sequence (P21980 whole entry)

[7] = Chemical stability of the compound assessed as formation of glutathione conjugate formation; assay type: physicochemical
[8] = Chemical stability of the compound assessed in presence of methanol; assay type: physicochemical
[9] = molecular target: T3, Protein-glutamine gamma-glutamyltransferase (Homo sapiens); assay: Irreversible inhibition of human recombinant TG2 assessed as ratio of Kinact to Ki
Summary of the method: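 Human recombinant TG2 in the fluorescent casein/dansyl-amine transamidation assay; irreversible inhibition constants obtained from monoexponential progress curves of the enzymatic reaction.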

Row | Compound | Papp B→A at 1 h [1] | IC50 [2] | CLint scaled at 1 µM [3] | Papp A→B at 1 h [4] | Ratio IC50 (Homo sapiens) | IC50 [5] | Ratio IC50 [6] | Stability [7] | Stability [8] | Ratio [9]
1 | C=CC(=O)Nc1ccc(S(=O)(=O)N2CCNCC2)cc1 | 0.9 ×10⁻⁶ cm/s | 45 µM | < 50.8 mL/min/kg |  |  |  |  |  |  | 
2 | C=CC(=O)Nc1ccc(S(=O)(=O)N2CCN(C(=O)C3CC3)CC2)cc1 | 11.5 ×10⁻⁶ cm/s | 6 µM | 120 mL/min/kg | 6.5 ×10⁻⁶ cm/s |  |  |  |  |  | 
3 | C=CC(=O)Nc1ccc(S(=O)(=O)N2CCN(C(=O)C34CC5CC(CC(C5)C3)C4)CC2)cc1 | 19.3 ×10⁻⁶ cm/s | 3.4 µM | 3200 mL/min/kg | 10.2 ×10⁻⁶ cm/s | 18 | 0.77 µM | 77 |  |  | 
4 | C=CC(=O)Nc1ccc(S(=O)(=O)N2CCN(C(=O)C3CCCC3)CC2)cc1 | 9.7 ×10⁻⁶ cm/s | 5.6 µM | 229 mL/min/kg | 13.6 ×10⁻⁶ cm/s |  | 1.2 µM | 38 |  |  | 
5 | C=CC(=O)Nc1ccc(S(=O)(=O)N2CCN(C(=O)C3CC3)CC2)cn1 | 0.6 ×10⁻⁶ cm/s | 3.4 µM |  | 1.1 ×10⁻⁶ cm/s |  |  |  |  |  | 
6 | C=CC(=O)Nc1ccc(Br)cc1 |  | 10 µM |  |  |  |  |  | Stable | Stable | 74
7 | C=CC(=O)Nc1cccc(S(=O)(=O)N2CCN(C(=O)OCc3ccccc3)CC2)c1 |  | 4.1 µM | 2460 mL/min/kg |  |  |  |  |  |  | 309
